Experimental data reported in ChEMBL document CHEMBL1125489, “Antitumor agents. 134. New shiraiachrome-A- and calphostin-C-related perylene derivatives as cytotoxic and antiviral agents and inhibitors of protein kinase C” (1992).
≈ marks a conversion by molar mass, not a printed value. Where “and” joins values, the source holds several entries; their conditions need not be identical. Equal values may be shown once. Calls of active or inactive are those of the source. No cut-off for these calls is given here.

Experiments:
[1] = Cytotoxic concentration against RPMI-7951 tumor cells.; assay type: functional; details: Homo sapiens, read-out: ED50 (the source's name)
Method in brief: (§1)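 Tumor cells exposed 3 days to drug at 0.1, 1 and 10 μg/mL. ED50 is the concentration giving 50% reduction in cell number, estimated from the degree of inhibition at these three concentrations.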

[2] = Cytotoxic concentration against TE-671 tumor cells.; assay type: functional; details: Homo sapiens, read-out: ED50 (the source's name); method in brief: as §1
[3] = target: T1, Protein kinase C (PKC) (Homo sapiens) (UniProt O94806+P41743+P17252+P05129+Q05655+P05771+Q05513+Q02156+P24723+Q15139+Q04759); assay: Inhibition of protein kinase C(PKC); assay type: protein assay
Method in brief: (§2)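 Compound added in DMSO, with DMSO-only controls. Reaction started with PKC (1 μg/mL) and stopped with ice-cold TCA plus BSA. Precipitate collected on GF/C filters and counted by β scintillation.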

P388 = assay: Cytotoxic concentration against P388 tumor cells.; assay type: functional; details: Mus musculus, read-out: ED50 (the source's name); method in brief: as §1
A549 [4] = assay: Cytotoxic concentration against A-549 tumor cells; Inactive at 10 ug/mL.; assay type: functional, cell-based; details: Homo sapiens; method in brief: as §1
Vero [5] = assay: Antiviral activity against HSV-1 in vero cells; assay type: functional; details: Chlorocebus sabaeus, read-out: ED50
Method in brief: (§3)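 Confluent Vero cells infected at 3 PFU/cell with HSV-1 (Kos) or HSV-2 (333) in RPMI-1640 with 2% FCS. Drugs added during inoculation as two-fold serial dilutions (final 100, 50, 25, 12.5 μg/mL). Cytopathic effect scored by microscopy after 24 h.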

Vero [6] = assay: Antiviral activity against HSV-2 in vero cells; assay type: functional; details: Chlorocebus sabaeus, read-out: ED50; method in brief: as §3
[7] = target: Protein kinase C, PKC; classical/novel (Homo sapiens) (UniProt O94806+P17252+P05129+Q05655+P05771+Q02156+P24723+Q15139+Q04759); assay: Inhibition of protein kinase C(PKC), inhibition of phorbol binding by 80-100% at 38 uM; assay type: protein assay
HCT-8 = assay: Cytotoxic concentration against HCT-8 tumor cells.; assay type: functional; details: Homo sapiens, read-out: ED50 (the source's name); method in brief: as §1
A549 [8] = assay: Cytotoxic concentration against A-549 tumor cells.; assay type: functional; details: Homo sapiens, read-out: ED50 (the source's name); method in brief: as §1
KB 3-1 = assay: Cytotoxic concentration against KB tumor cells.; assay type: functional; details: Homo sapiens, KB 3-1, read-out: ED50; method in brief: as §1
[9] = target: T1, Protein kinase C (PKC) (Homo sapiens); assay: Inhibition of protein kinase C(PKC), maximal conc 40 uM; assay type: protein assay; method in brief: as §2

In the case of `O=c1ccc2c3ccc(=O)c4cccc(c5cccc1c52)c43`, the EC50 [1] is reported as 8.9 µg/mL (≈ 31.5 µM), the EC50 [2] is reported as 5210 µg/mL (≈ 18500 µM) and the PKC [3] is reported as > 218 µM. For the same molecule, the EC50 (P388) was 4350 µg/mL (≈ 15400 µM) and the ED50 (A549 [4]) was “inactive”.

For `O=c1cc(S(=O)(=O)[O-])c2c3c(S(=O)(=O)[O-])cc(O)c4c(=O)cc(S(=O)(=O)[O-])c(c5c(S(=O)(=O)[O-])cc(O)c1c52)c43.[Na+].[Na+].[Na+].[Na+]`, the EC50 (Vero [5]) was 2 µg/mL, the EC50 (Vero [6]) was 10 µg/mL and the PKC [3] was 200 µM and > 218 µM.

With `O=c1cc2c3cc(O)c(O)c4cccc(c5cccc(c1=O)c52)c43` the PKC [7] was 14 µM.

With `CC(=O)Oc1ccc2c3ccc(OC(C)=O)c4c(=O)cc(OC(C)=O)c(c5c(OC(C)=O)cc(=O)c1c25)c43` the PKC [3] was > 218 µM.

In the case of `CC(=O)Oc1cc2c3cc(OC(C)=O)c(=O)c4cccc(c5cccc(c1=O)c52)c43`, the EC50 [1] is reported as 50 µg/mL (≈ 126 µM), the EC50 (HCT-8) is reported as 560 µg/mL (≈ 1410 µM) and the EC50 (A549 [8]) is reported as 3840 µg/mL (≈ 9640 µM). It also gave an EC50 [2] of 680 µg/mL (≈ 1710 µM), a PKC [3] of 82 µM and an EC50 (KB 3-1) of 0.54 µg/mL (≈ 1.36 µM). For the same molecule, the EC50 (P388) was 360 µg/mL (≈ 904 µM).

For `COc1c2c3c4c(c(OC)c(=O)c5c(O)cc(OC)c(c6c(OC)cc(O)c(c1=O)c63)c54)[C@@H](C(C)=O)[C@@](C)(O)C2` (stereo in doubt; 1), the PKC [7] was 44 µM.

With `O=c1ccc2c3ccc(O)c4c(=O)ccc(c5ccc(O)c1c52)c43` the PKC [3] was > 218 µM.

`CC(=O)Oc1cc2c3cc(OC(C)=O)c(OC(C)=O)c4cccc(c5cccc(c1OC(C)=O)c52)c43` showed an EC50 [1] of 50 µg/mL (≈ 103 µM), an EC50 (HCT-8) of 4160 µg/mL (≈ 8590 µM) and an EC50 (A549 [8]) of 5410 µg/mL (≈ 11200 µM). For the same molecule, the EC50 [2] was 610 µg/mL (≈ 1260 µM), the PKC [3] was > 218 µM and the EC50 (P388) was 640 µg/mL (≈ 1320 µM).

In the case of `CC(=O)/N=c1\ccc2c3ccc(NC(C)=O)c4c(=O)c(OC(C)=O)cc(c5cc(OC(C)=O)c(O)c1c25)c43`, the PKC [3] is reported as 89 µM.

`N=c1cc2c3cc(N)c(O)c4c(O)ccc(c5ccc(O)c(c1=O)c52)c43` gave a PKC [3] of 95 µM.

With `CCCCCCCCCCCCCCCCCC(=O)Oc1cc2c3cc(OC(=O)CCCCCCCCCCCCCCCCC)c(=O)c4cccc(c5cccc(c1=O)c52)c43` the EC50 (KB 3-1) was 5.57 µg/mL (≈ 6.57 µM) and the PKC [9] was > 40 µM.

For `COc1cc(C(=O)Oc2cc3c4cc(OC(=O)c5cc(OC)c(O)c(OC)c5)c(=O)c5cccc(c6cccc(c2=O)c63)c54)cc(OC)c1O`, the PKC [9] was > 40 µM.

For `O=c1cc(O)c2c3c(O)cc(O)c4c(=O)cc(O)c(c5c(O)cc(O)c1c52)c43`, the PKC [3] was > 218 µM.

In the case of `CC(=O)Oc1cc(O)c2c(=O)cc(OC(C)=O)c3c4c(OC(C)=O)cc(=O)c5c(O)cc(OC(C)=O)c(c1c23)c54`, the PKC [3] is reported as > 218 µM.

For `COc1cc(C(=O)Oc2cc3c4cc(OC(=O)c5cc(OC)c(OC)c(OC)c5)c(=O)c5cccc(c6cccc(c2=O)c63)c54)cc(OC)c1OC`, the PKC [9] was > 40 µM.

With `O=C(/C=C/c1ccccc1)Oc1cc2c3cc(OC(=O)/C=C/c4ccccc4)c(=O)c4cccc(c5cccc(c1=O)c52)c43` the EC50 [1] was 5.5 µg/mL (≈ 9.57 µM), the EC50 (KB 3-1) was 5.5 µg/mL (≈ 9.57 µM) and the PKC [9] was > 40 µM.

In the case of `N=c1cc2c3cc(N)c(O)c4cccc(c5cccc(c1=O)c52)c43`, the PKC [3] is reported as > 218 µM.

For `COc1c2c3c4c(c(OC)c(=O)c5c(O)cc(OC)c(c6c(OC)cc(O)c(c1=O)c63)c54)[C@@H](C(C)=O)[C@@](C)(O)C2` (stereo in doubt; 2) [HYPOCRELLIN A], the EC50 (Vero [5]) was 5 µg/mL (≈ 9.15 µM), the EC50 (Vero [6]) was 5 µg/mL (≈ 9.15 µM) and the EC50 (P388) was 390 µg/mL (≈ 714 µM).

With `COc1cc(O)c2c(=O)cc(OC)c3c4c(OC)cc(=O)c5c(O)cc(OC)c(c1c23)c54` the EC50 (Vero [5]) was 3 µg/mL (≈ 6.91 µM), the EC50 (Vero [6]) was 15 µg/mL (≈ 34.5 µM) and the PKC [3] was > 218 µM.
